Columns and labels:
HaCaT [1] = assay: Antihyperproliferative activity against human HaCaT cells after 48 hrs by MTT assay; assay type: functional, cell-based
In short: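 HaCaT keratinocytes (mycoplasma-negative) exposed to compounds for 48 h, then MTT added (5 mg/mL stock in PBS) for 2 h at 37 °C. Formazan dissolved in DMSO and read at 570 nm, with 630 nm background. Inhibition = (1 − test/control) × 100, from test means (N = 3) against controls (N = 6-8). IC50 by nonlinear regression.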

[2] = molecular target: NAD(P)H dehydrogenase [quinone] 1 (Homo sapiens) (UniProt P15559); assay: Induction of recombinant human NQO-1-mediated superoxide generation assessed as two-electron reduction of compound by measuring SOD-inhibitable reduction of cytochrome c per unit enzyme at […] by spectrophotometric analysis (reference value: 0.2 +/- 0.1 micromol/L/min)
[3] = molecular target: T1, NADPH--cytochrome P450 reductase (Homo sapiens, UniProt P16435); assay: Induction of recombinant human CPR-mediated superoxide generation assessed as one-electron reduction of compound by measuring SOD-inhibitable reduction of succinoylated cytochrome c per 2 mU enzyme at […] by spectrophotometric analysis (reference value: 0.2 +/- 0.1 micromol/L/min)
T1 sequence (P16435 whole entry): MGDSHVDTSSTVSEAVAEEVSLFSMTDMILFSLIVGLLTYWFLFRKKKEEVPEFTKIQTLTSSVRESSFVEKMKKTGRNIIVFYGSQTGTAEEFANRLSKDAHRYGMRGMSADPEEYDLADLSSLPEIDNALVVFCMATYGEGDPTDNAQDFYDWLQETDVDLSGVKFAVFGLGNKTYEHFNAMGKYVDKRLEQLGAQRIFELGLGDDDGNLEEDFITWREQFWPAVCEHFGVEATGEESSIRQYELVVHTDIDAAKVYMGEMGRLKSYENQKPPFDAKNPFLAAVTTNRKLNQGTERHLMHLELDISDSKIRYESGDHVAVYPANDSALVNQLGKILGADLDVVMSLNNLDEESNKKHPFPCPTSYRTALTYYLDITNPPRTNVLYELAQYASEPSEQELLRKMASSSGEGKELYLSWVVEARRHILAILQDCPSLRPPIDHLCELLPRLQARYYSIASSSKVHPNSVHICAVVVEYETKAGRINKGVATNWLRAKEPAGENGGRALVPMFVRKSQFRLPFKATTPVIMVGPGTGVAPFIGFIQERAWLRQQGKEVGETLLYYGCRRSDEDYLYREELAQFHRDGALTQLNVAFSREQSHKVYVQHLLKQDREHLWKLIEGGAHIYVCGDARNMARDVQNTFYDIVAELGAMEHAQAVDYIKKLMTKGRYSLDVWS

HaCaT [4] = assay: Induction of superoxide generation in human HaCaT cells assessed as 2-OH-E+ oxidized product formation by measuring mean fluorescence intensity at 50 umol/L after 30 mins by flow cytometry (reference value: 7.1 +/- 5.2); assay type: functional
HaCaT [5] = assay: (§1) Induction of superoxide generation in human HaCaT cells assessed as 2-OH-E+ oxidized product formation by measuring mean fluorescence intensity at 5 umol/L after 18 hrs by flow cytometry (reference value: 367.5 +/- 80.1); assay type: functional
In short: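 HaCaT keratinocytes grown in DMEM with 10% FBS and penicillin/streptomycin for 24 h at 37 °C, then exposed to test compound (5 µM, 0.1% DMSO final) for 18 h. DHE was added and loaded for 30 min, with shaking for the first 5 min, in the dark. Cells were trypsinized and read by flow cytometry (488 nm excitation, FL2 550–600 nm), 10 000 live cells, dead cells gated out. Read-out is MFI versus DMSO control; triplicate.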

HaCaT [6] = assay: as §1, with “umol/L preincubated with 5 umol/L NQO-1 inhibitor dicoumarol for 25 mins followed by compound treatment measured” for “umol/L”, “407.59” for “367.5”, “68.7)” for “80.1)”; assay type: functional
In short: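 HaCaT cells were cultured as for the chronic assay and preincubated 25 min with dicoumarol (5 µmol/L) before test compound was added. DHE was loaded for 30 min in the dark, then cells were trypsinized. 2-OH-E+ fluorescence was read by flow cytometry in FL2 (550–600 nm) on 10 000 live cells, dead cells gated out, as MFI against DMSO control. Triplicate.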

HaCaT [7] = assay: Induction of apoptosis in human HaCaT cells at 5 umol/L after 18 hrs by 7-AAD staining based flow cytometry (reference value: 3 +/- 1%); assay type: functional
HaCaT [8] = assay: Induction of apoptosis in human HaCaT cells at 5 umol/L preincubated with 5 umol/L NQO-1 inhibitor dicoumarol for 25 mins followed by compound treatment measured after 18 hrs by 7-AAD staining based flow cytometry (reference value: 4.3 +/- 2.6%); assay type: functional; design: scale not given: the % may be the effect or the level left

NAD(P)H dehydrogenase [quinone] 1 (Homo sapiens), sequence (P15559 whole entry): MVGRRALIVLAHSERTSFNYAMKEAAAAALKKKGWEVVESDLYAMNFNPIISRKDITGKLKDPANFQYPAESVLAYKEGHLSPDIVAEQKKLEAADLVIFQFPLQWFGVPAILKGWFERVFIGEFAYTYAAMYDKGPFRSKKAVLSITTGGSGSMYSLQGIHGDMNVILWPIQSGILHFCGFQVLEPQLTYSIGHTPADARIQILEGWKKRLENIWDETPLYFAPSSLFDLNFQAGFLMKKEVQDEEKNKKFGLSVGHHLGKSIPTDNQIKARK

| Structure (SMILES) | IC50 (HaCaT [1]) | other results |
| --- | --- | --- |
| CCc1noc(-c2ccc3sc4ccccc4c(=O)c3c2)n1 | > 30 µM |  |
| CCc1noc(-c2cc3c(OC)ccc(OC)c3s2)n1 | > 30 µM |  |
| Cc1nnc(-c2cc3c(s2)C(=O)c2ccccc2C3=O)s1 | 3.7 µM |  |
| CCc1noc(-c2cc3cc4ccccc4cc3s2)n1 | > 30 µM |  |
| COC(=O)c1cc2c(s1)C(=O)c1ccccc1C2=O | 0.71 µM |  |
| CCc1noc(-c2ccc3c(c2)C(=O)C=CC3=O)n1 | 14 µM |  |
| CCc1noc(-c2cc3c(s2)C(=O)c2ccccc2C3=O)n1 | 0.36 µM | Activity [2]: 0.5 µmol/L/min; Activity [3]: 0.9 µmol/L/min; Flu intensity (HaCaT [4]): 25.2; Flu intensity (HaCaT [5]): 930.1; Flu intensity (HaCaT [6]): 558.7; Activity (HaCaT [7]): 39.3%; Activity (HaCaT [8]): 6.9% |
| CCc1nnc(-c2cc3c(s2)C(=O)c2ccccc2C3=O)s1 | > 15 µM |  |
| CCc1nc(-c2ccc3c(c2)C(=O)c2ccccc2C3=O)no1 | > 30 µM |  |
| CC(=O)c1cc2c(s1)C(=O)c1ccccc1C2=O |  | Activity [2]: 0.8 µmol/L/min; Activity [3]: 1.2 µmol/L/min; Flu intensity (HaCaT [4]): 19.2; Flu intensity (HaCaT [5]): 500; Flu intensity (HaCaT [6]): 434.5; Activity (HaCaT [7]): 4.2%; Activity (HaCaT [8]): 3.7% |
| O=C(O)c1cc2c(s1)C(=O)c1ccccc1C2=O | > 30 µM |  |
| CCc1nc(-c2cc3c(s2)C(=O)c2ccccc2C3=O)no1 | 0.58 µM |  |
| O=C1c2ccccc2C(=O)c2sc(-c3nncs3)cc21 | 0.3 µM |  |
| CCc1noc(-c2cc3oc4ccccc4c(=O)c3s2)n1 | > 30 µM |  |
| CCc1noc(-c2ccccc2)n1 | > 30 µM |  |
| CCc1noc(-c2cc3c(s2)C(=O)C=CC3=O)n1 | 11 µM |  |
| CC(=O)/C=C/c1cc2c(s1)C(=O)c1ccccc1C2=O | > 30 µM |  |
| Cc1nnc(-c2cc3c(s2)C(=O)c2ccccc2C3=O)o1 | 0.08 µM |  |
| Nc1cc2c(s1)C(=O)c1ccccc1C2=O | > 30 µM | Activity [2]: 0.8 µmol/L/min; Activity [3]: 1.1 µmol/L/min; Flu intensity (HaCaT [4]): 76.7; Flu intensity (HaCaT [5]): 518; Flu intensity (HaCaT [6]): 502.3; Activity (HaCaT [7]): 5.6%; Activity (HaCaT [8]): 3.2% |
| CCc1noc(-c2cccs2)n1 | > 30 µM |  |
| O=C1c2ccccc2C(=O)c2sc([N+](=O)[O-])cc21 | 1.8 µM | Activity [2]: 4.6 µmol/L/min; Activity [3]: 2 µmol/L/min; Flu intensity (HaCaT [4]): 138; Flu intensity (HaCaT [5]): 973.8; Flu intensity (HaCaT [6]): 1022; Activity (HaCaT [7]): 5.6%; Activity (HaCaT [8]): 3.4% |
| NNC(=O)c1cc2c(s1)C(=O)c1ccccc1C2=O | 1.7 µM |  |
| CN/N=C/c1cc2c(s1)C(=O)c1ccccc1C2=O | > 30 µM |  |
| Cc1cc2c(s1)C(=O)c1ccccc1C2=O | 5.2 µM | Activity [2]: 0.3 µmol/L/min; Activity [3]: 1.1 µmol/L/min; Flu intensity (HaCaT [4]): 11.5; Flu intensity (HaCaT [5]): 517; Flu intensity (HaCaT [6]): 633.5; Activity (HaCaT [7]): 4.3%; Activity (HaCaT [8]): 4.3% |
| CCc1noc(-c2cc3ccccc3s2)n1 | > 30 µM |  |
| O=Cc1cc2c(s1)C(=O)c1ccccc1C2=O | 1.2 µM |  |
| O=C1c2ccccc2C(=O)c2sc(-c3nnn[nH]3)cc21 | > 30 µM |  |

| Structure (SMILES) | IC50 (HaCaT [1]) | other results |
| --- | --- | --- |
| CCc1noc(C=C2c3ccccc3C(=O)c3ccccc32)n1 | 6.5 µM |  |
| CCCC(=O)Nc1cc2c(s1)C(=O)c1ccccc1C2=O | 5.7 µM |  |
| CCc1noc(-c2cc3c(s2)Cc2ccccc2C3=O)n1 | 7.3 µM |  |
| O=C1c2ccccc2C(=O)c2sc(-c3nnco3)cc21 | 0.22 µM |  |
| O=C(Nc1cc2c(s1)C(=O)c1ccccc1C2=O)c1ccccc1 | 2.3 µM |  |
| CCCCc1nnc(-c2cc3c(s2)C(=O)c2ccccc2C3=O)o1 | 1.9 µM |  |
| CCc1noc(-c2ccc3c(=O)c4ccccc4oc3c2)n1 | > 30 µM |  |
| CCc1noc(-c2ccc(C(C)=O)cc2)n1 | > 30 µM |  |
| CCc1noc(-c2ccc3c(c2)C(=O)c2ccccc2C3=O)n1 | > 30 µM |  |
| CC1=CC(=O)c2ccccc2C1=O [MENADIONE] |  | Activity [2]: 1 µmol/L/min; Activity [3]: 2.1 µmol/L/min; Flu intensity (HaCaT [4]): 44; Flu intensity (HaCaT [5]): 431.9; Flu intensity (HaCaT [6]): 457.2; Activity (HaCaT [7]): 4.8%; Activity (HaCaT [8]): 3.1% |
| CCc1nnc(-c2cc3c(s2)C(=O)c2ccccc2C3=O)o1 | 0.15 µM |  |
| CC(C)C(=O)Nc1cc2c(s1)C(=O)c1ccccc1C2=O | 3.3 µM |  |
| CCc1noc(-c2cc3c(OC)c4ccccc4c(OC)c3s2)n1 | 6.7 µM |  |
| O=C1c2ccccc2C(=O)c2sc(-c3nnc(-c4ccccc4)o3)cc21 | > 30 µM |  |
| O=C1c2ccccc2C(=O)c2c([N+](=O)[O-])csc21 | 1.1 µM |  |
| COc1ccc(C(=O)Nc2cc3c(s2)C(=O)c2ccccc2C3=O)cc1 | 1.1 µM |  |
| O=C1c2ccccc2C(=O)c2sccc21 [THIOPHENONAPHTHOQUINONE] |  | Activity [2]: 1.2 µmol/L/min; Activity [3]: 1.2 µmol/L/min; Flu intensity (HaCaT [4]): 10.5; Flu intensity (HaCaT [5]): 552.7; Flu intensity (HaCaT [6]): 583.3; Activity (HaCaT [7]): 4%; Activity (HaCaT [8]): 7.4% |
| CCc1noc(-c2ccc(C(=O)c3ccccc3)s2)n1 | > 30 µM |  |
| O=C1c2ccccc2C(=O)c2sc(/C=N/Nc3ccccc3)cc21 | > 30 µM |  |
| CCc1noc(C2=CC(=O)c3ccccc3C2=O)n1 | > 30 µM |  |
| CCc1noc(-c2cc(C(C)=O)cs2)n1 | > 30 µM |  |
| N#Cc1cc2c(s1)C(=O)c1ccccc1C2=O | 0.46 µM |  |
| O=C(/C=C/c1cc2c(s1)C(=O)c1ccccc1C2=O)c1ccccc1 | > 30 µM |  |
| CCc1noc(-c2cc3c(OC)c4ccccc4cc3s2)n1 | > 30 µM |  |
| CCc1noc(-c2ccc3ccccc3c2)n1 | > 30 µM |  |
| CCC(=O)Nc1cc2c(s1)C(=O)c1ccccc1C2=O | 9.6 µM |  |
